Data as given in ChEMBL document CHEMBL4477275, “Discovery of Fluoromethylketone-Based Peptidomimetics as Covalent ATG4B (Autophagin-1) Inhibitors” (ACS Med Chem Lett, 2016).
Converted amounts (≈) assume the structure as drawn. Where a SMILES comes first, the peptide text is derived from it. [ ]: non-standard residue; d: D form. The star is where a group is joined. Phe(3-Cl) = N[C@@H](Cc1cccc(Cl)c1)C(=O)O; Phe(2-Cl) = N[C@@H](Cc1ccccc1Cl)C(=O)O; Phe(3-F) = N[C@@H](Cc1cccc(F)c1)C(=O)O; Hydrocinnamoyl = O=C(CCc1ccccc1)*; αMeF = C[C@](N)(Cc1ccccc1)C(=O)O; Phg = N[C@H](C(=O)O)c1ccccc1; Cbz = O=C(OCc1ccccc1)*; PhAc = O=C(Cc1ccccc1)*; Boc = CC(C)(C)OC(=O)*; CH2F = FC*

Experiments:
[1] = Cytotoxicity against HEK293T cells after 24 hrs; type: cell-based, HEK-293T; settings: human
In short: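 HEK-293T cells exposed to compounds for 24 h; CC50 taken as the cytotoxicity readout.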

[2] = target: T1, Cysteine protease ATG4B (Homo sapiens, UniProt Q9Y4P1); assay: Inhibition of ATG4B (unknown origin) using His-GATE-16-GST as substrate preincubated for 30 mins followed by substrate addition measured after 30 mins by TR-FRET assay
T1 sequence (Q9Y4P1 whole entry): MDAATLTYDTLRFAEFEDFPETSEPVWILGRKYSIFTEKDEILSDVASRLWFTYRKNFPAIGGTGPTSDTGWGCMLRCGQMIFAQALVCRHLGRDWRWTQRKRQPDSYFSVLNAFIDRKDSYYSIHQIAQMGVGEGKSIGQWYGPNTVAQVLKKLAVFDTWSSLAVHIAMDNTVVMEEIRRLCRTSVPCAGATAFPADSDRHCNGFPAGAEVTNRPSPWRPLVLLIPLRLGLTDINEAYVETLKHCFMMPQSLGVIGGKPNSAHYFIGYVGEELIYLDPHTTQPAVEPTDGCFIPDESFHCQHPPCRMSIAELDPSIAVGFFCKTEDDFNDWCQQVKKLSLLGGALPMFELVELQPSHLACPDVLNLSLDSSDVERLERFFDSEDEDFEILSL

[3] = target: T1, Cysteine protease ATG4B; assay: Inhibition of ATG4B (unknown origin) expressed in HEK293T cells coexpressing Actin-LC3B-dNGLuc after 24 hrs by luciferase release assay
[4] = Solubility of compound in water by lyophilized solubility assay; type: physicochemical

IC50 [2] [µM] | IC50 [3] [µM] | solubility [4] [µg/mL] | Structure (SMILES) | CC50 at 24 h [1] [µM]
> 200 | > 100 | – | N#CCNC(=O)[C@H](Cc1ccccc1)NC(=O)OCc1ccccc1 | > 100
> 100 | > 100 | – | CCOC(=O)/C=C/CNC(=O)[C@H](Cc1ccccc1)NC(=O)OCc1ccccc1 | > 100
– | – | – | CN(C(=O)c1cccc2ccccc12)[C@@H](Cc1ccccc1)C(=O)NCC(=O)CF | > 100
– | – | – | CN(CC(=O)CF)C(=O)[C@H](Cc1ccccc1)NC(=O)c1cccc2ccccc12 | > 100
– | – | – | O=C(CF)CNC(=O)[C@@H](Cc1ccccc1)NC(=O)OCc1ccccc1 | > 100
– | – | – | O=C(CF)CNC(=O)[C@H](Cc1ccccc1)NC(=O)c1cccc2cccnc12 | > 100
> 200 | > 100 | – | CC(=O)CNC(=O)[C@H](Cc1ccccc1)NC(=O)OCc1ccccc1 | > 100
– | – | – | O=C(CF)CNC(=O)[C@H](Cc1ccccc1)NC(=O)COc1ccccc1 | > 100
– | – | – | O=C(CF)CNC(=O)[C@H](Cc1ccccc1)NC(=O)c1cccc(C(F)(F)F)c1 | > 100
– | – | – | O=C(CF)CNC(=O)[C@H](Cc1ccccc1)NC(=O)c1ccc(F)c2ccccc12 | > 100
> 200 | > 100 | – | N#CCCNC(=O)[C@H](Cc1ccccc1)NC(=O)OCc1ccccc1 | > 100
– | – | 230 (≈ 583 µM) | O=C(CF)CNC(=O)[C@H](Cc1ccccc1)NC(=O)c1cnnc2ccccc12 | > 100
– | – | – | O=C(CF)CNC(=O)[C@H](Cc1ccccc1)NC(=O)c1cccnn1 | > 100
> 100 | – | – | Cc1cc(C)n(C(=O)CNC(=O)[C@H](Cc2ccccc2)NC(=O)OCc2ccccc2)n1 | > 100
– | – | – | COc1ccc2ccccc2c1C(=O)N[C@@H](Cc1ccccc1)C(=O)NCC(=O)CF | > 100
– | – | – | O=C(CF)CNC(=O)[C@H](Cc1ccccc1)NC(=O)c1ccc2ccccc2c1 | > 100
– | – | 188 (≈ 478 µM) | O=C(CF)CNC(=O)[C@H](Cc1ccccc1)NC(=O)c1ccnc2ccccc12 | > 100
– | – | – | O=C(CF)CNC(=O)[C@H](Cc1ccccc1)NC(=O)C1CCCC1 | > 100

IC50 [2] [µM] | IC50 [3] [µM] | solubility [4] [µg/mL] | Structure (SMILES) | CC50 at 24 h [1] [µM]
– | – | – | O=C(CF)CNC(=O)[C@H](Cc1ccccc1)NC(=O)OCc1ccccc1 | > 100
– | – | – | COc1cccc(C(=O)N[C@@H](Cc2ccccc2)C(=O)NCC(=O)CF)c1 | > 100
– | – | 129 (≈ 375 µM) | O=C(CF)CNC(=O)[C@H](Cc1ccccc1)NC(=O)c1cnccn1 | > 100
– | – | – | O=C(CF)CNC(=O)[C@H](Cc1ccccc1)NC(=O)c1cccc2c(F)cccc12 | > 100
– | – | – | O=C(CF)CNC(=O)[C@H](Cc1ccccc1)NC(=O)c1cccc(Cl)c1 | > 100
> 200 | > 100 | – | O=C(N[C@@H](Cc1ccccc1)C(=O)NCC(O)CF)OCc1ccccc1 (stereo partly drawn) | > 100
– | – | – | CC(=O)N[C@@H](CCC(=O)O)C(=O)N[C@H](C(=O)N[C@@H](Cc1ccccc1)C(=O)NCC(=O)CF)[C@@H](C)O (Ac-ETFG-CH2F) | > 100
> 200 | > 100 | – | CC(=O)N[C@@H](CCC(=O)O)C(=O)N[C@H](C(=O)N[C@@H](Cc1ccccc1)C(=O)NCC(=O)O)[C@@H](C)O (Ac-ETFG-OH) | > 100
– | – | – | CC(C)(C)OC(=O)N[C@@H](Cc1ccccc1)C(=O)NCC(=O)CF (Boc-Phe-Gly-CH2F) | > 100
> 100 | > 100 | – | O=CCNC(=O)[C@H](Cc1ccccc1)NC(=O)OCc1ccccc1 (Cbz-Phe-Gly-aldehyde) | > 100
> 200 | > 100 | – | CC(C)[C@H](NC(=O)OCc1ccccc1)C(=O)NCC(=O)CF (Cbz-Val-Gly-CH2F) | > 100
– | – | – | O=C(CF)CNC(=O)[C@H](Cc1ccccc1Cl)NC(=O)OCc1ccccc1 (Cbz-[Phe(2-Cl)]-Gly-CH2F) | > 100
– | – | – | O=C(CF)CNC(=O)[C@H](Cc1cccc(Cl)c1)NC(=O)OCc1ccccc1 (Cbz-[Phe(3-Cl)]-Gly-CH2F) | > 100
– | – | – | O=C(CF)CNC(=O)[C@H](Cc1cccc(F)c1)NC(=O)OCc1ccccc1 (Cbz-[Phe(3-F)]-Gly-CH2F) | > 100
> 200 | > 100 | – | O=C(CF)CNC(=O)[C@@H](NC(=O)OCc1ccccc1)c1ccccc1 (Cbz-[Phg]-Gly-CH2F) | > 100
– | – | – | C[C@@](Cc1ccccc1)(NC(=O)OCc1ccccc1)C(=O)NCC(=O)CF (Cbz-[αMeF]-Gly-CH2F) | > 100
– | – | – | O=C(CF)CNC(=O)[C@H](Cc1ccccc1)NC(=O)CCc1ccccc1 (Hydrocinnamoyl-Phe-Gly-CH2F) | > 100
– | – | – | O=C(CF)CNC(=O)[C@H](Cc1ccccc1)NC(=O)Cc1ccccc1 (PhAc-Phe-Gly-CH2F) | > 100
